Each structure is given as a SMILES string.

Data set [1] in a line: Hep G2 cytotoxicity assay. It is filed as cell-based. To be noted: human, Hep G2 cells.
The test system of data set [2] is T. brucei brucei Lister 427 bloodstream-form parasites. Nature of the data set: T. brucei cell viability assay. It is filed as cell-based. The note with it: Trypanosoma brucei, 48 h, read-out: T. brucei EC50. An outline of the steps:
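Parasite EC50 reported as the mean ± standard error of 3 biological replicates. Each biological replicate's EC50 was calculated from technical triplicate data.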

The subject of data set [3] is T. brucei. The note with it: read-out: EC50 against T. brucei; cited from earlier work.
The test system of data set [4] is extracellular L. amazonensis. To be noted: read-out: EC50 against L. amazonensis; cited from earlier work.

For `COC(=O)c1[nH]c(C(=O)OC)c(-c2c[nH]c3ccc(Cl)cc23)c1-c1c[nH]c2ccc(Cl)cc12` [Compound 12, lynamicin D], the cytotoxic concentration (CC50) – broadly, the concentration that lowers cell viability or growth by half – at 72 h in data set [1] is above 10 µM. Further, in data set [2], the EC50 – broadly, the midpoint of the concentration-response curve – was found to be 8.3 ± 1 µM.
`COC(=O)c1[nH]cc(-c2c[nH]c3ccc(Cl)cc23)c1-c1c[nH]c2ccc(Cl)cc12` [Compound 13, lynamicin A] gave a CC50 at 72 h in data set [1] above 10 µM. In addition, the EC50 in data set [2] came to 8.2 ± 0.45 µM.
With `CC1(C)OB(O)c2cc(NC(=O)c3ccc(F)cc3C(F)(F)F)ccc21` [acoziborole], in data set [3], the EC50 is 0.6 µM.
`CCCCCCCCCCCCCCCCOP(=O)([O-])OCC[N+](C)(C)C` [miltefosine]: the EC50 in data set [4] was 1.2 µM.

The record behind these values is article PMC8336461 (Chemical Science, 2021).
